Assay results of several laboratories.
Each line is one published result; the experiments were not run side by side.
Technique: competition with immobilised ligand
RPS6KA6 C-terminal kinase domain: Ribosomal protein S6 kinase alpha-6, C-terminal kinase domain (RPS6KA6, Homo sapiens, UniProt Q9UK32)
RPS6KA6 N-terminal kinase domain: Ribosomal protein S6 kinase alpha-6, N-terminal kinase domain (RPS6KA6, Homo sapiens, UniProt Q9UK32)

O=C(c1ccc(Nc2ncc(Cl)c(-c3ccc(Cl)s3)n2)cc1)N1CCC(N2CCCC2)CC1 — remaining binding (RPS6KA6 C-terminal kinase domain; binding; 1 µM): 83%
CCN1CCN(Cc2ccc(C(=O)Nc3ccc(C)c(Oc4ccc5c(c4)CC(=O)N5)c3)cc2C(F)(F)F)CC1 — remaining binding (RPS6KA6 N-terminal kinase domain; binding; 1 µM): 100%
CCCCN(CCCC)C(=O)CN1C[C@@H](c2cc(OC)c3c(c2)OCO3)[C@H](C(=O)O)[C@H]1CC(C)(C)CCC — remaining binding (RPS6KA6 N-terminal kinase domain; cell-free assay; 1 µM): 96.6%
CN(c1nccc(-c2cnn3ncccc23)n1)C1CC1 — remaining binding (RPS6KA6 C-terminal kinase domain; binding; 1 µM): 100%
NS(=O)(=O)c1cc(NC(=O)C2(c3ccccc3Cl)CC2)ccc1Oc1cccc(Cl)c1 — remaining binding (RPS6KA6 N-terminal kinase domain; cell-free assay; 1 µM): 100%
O=C(NCCCN1CCOCC1)c1ccc(Nc2ncc(Cl)c(-c3ccc(Cl)s3)n2)cc1 — remaining binding (RPS6KA6 N-terminal kinase domain; binding; 1 µM): 72%
COc1ncc2cc3ccccc3nc2c1C#N — remaining binding (RPS6KA6 C-terminal kinase domain; cell-free assay; 5 µM): 73%
O=C(O)[C@H]1[C@H](Cn2nnc3ccccc3c2=O)CC[C@@H]1C(=O)c1ccc(OCCC2CCOCC2)cc1 — remaining binding (RPS6KA6 C-terminal kinase domain; cell-free assay; 1 µM): 97%
FC(F)(F)Oc1cccc(-c2cnc3ccc(-c4ccncc4)nn23)c1 — remaining binding (RPS6KA6 C-terminal kinase domain; binding; 5 µM): 34%
Cn1nc(C(F)(F)F)cc1-c1cnc(N2CCc3cc(S(=O)(=O)Nc4c(F)cc(Cl)cc4F)cc(N4CCCC4=O)c32)nc1 — remaining binding (RPS6KA6 N-terminal kinase domain; cell-free assay; 1 µM): 85%
O=C(c1ccc(Nc2ncc(Cl)c(-c3cc4ccccc4s3)n2)cc1)N1CCC(N2CCCC2)CC1 — remaining binding (RPS6KA6 C-terminal kinase domain; binding; 1 µM): 89%
F[C@@H]1CCN(c2nccc(-c3cnn4ncccc34)n2)C1 — remaining binding (RPS6KA6 C-terminal kinase domain; binding; 1 µM): 92%
COc1cnc(Nc2cccc(S(N)(=O)=O)c2)nc1N1CCN(c2ccccc2)CC1 — remaining binding (RPS6KA6 N-terminal kinase domain; binding; 1 µM): 73%
Cc1c(C(=O)O)cc(-c2ccc(C3CCNCC3)cc2)c2ccc(-c3ccc(C(F)(F)F)cc3)cc12 — remaining binding (RPS6KA6 C-terminal kinase domain; binding; 1 µM): 100%
N[C@H]1CCN(c2nccc(-c3cnn4ncccc34)n2)C1 — remaining binding (RPS6KA6 C-terminal kinase domain; binding; 1 µM): 86%
O=C(NS(=O)(=O)c1ccc(NCC2CCOCC2)c([N+](=O)[O-])c1)c1ccc(N2CCN(Cc3ccc(C(F)(F)F)cc3-c3ccc(Cl)cc3)CC2)cc1Oc1cnc2[nH]ccc2c1 — remaining binding (RPS6KA6 C-terminal kinase domain; cell-free assay; 1 µM): 100%
O=C(NCC1CCOCC1)c1n[nH]cc1NC(=O)c1c(F)cccc1F — remaining binding (RPS6KA6 N-terminal kinase domain; binding; 1 µM): 41%
c1cncc(-c2cccc(Nc3nccc(NC4CCCCC4)n3)c2)c1 — remaining binding (RPS6KA6 N-terminal kinase domain; binding; 10 µM): 50%
Cc1cnc(Nc2ccc(C(=O)N3CCC(N4CCCC4)CC3)cc2)nc1-c1cc2ccccc2s1 — remaining binding (RPS6KA6 N-terminal kinase domain; binding; 1 µM): 30%
Cc1cnn2ncc(-c3ccnc(N(C)C)n3)c2c1 — remaining binding (RPS6KA6 N-terminal kinase domain; binding; 1 µM): 82%
Nc1ncc2c(n1)-c1c([nH]c3ccc(C#CC4CC4)cc13)CCCC2 — remaining binding (RPS6KA6 N-terminal kinase domain; binding; 1 µM): 78%
O=C(c1ccc(Nc2nccc(-c3cc4ccccc4s3)n2)cc1)N1CCC(N2CCCC2)CC1 — remaining binding (RPS6KA6 N-terminal kinase domain; binding; 1 µM): 98%
CN(C)c1ncc(F)c(-c2cnn3ncccc23)n1 — remaining binding (RPS6KA6 C-terminal kinase domain; binding; 1 µM): 98%
O=C(Nc1c[nH]nc1C(=O)NC1CCNCC1)c1cc(F)cc(F)c1 — remaining binding (RPS6KA6 C-terminal kinase domain; binding; 1 µM): 100%
Cc1cc(-n2nc(Cc3cc(F)cc(C(F)(F)F)c3)nc2C)ccc1C(N)=O — remaining binding (RPS6KA6 N-terminal kinase domain; cell-free assay; 1 µM): 89%
COc1cnc(Nc2cccc(S(N)(=O)=O)c2)nc1N1CCN(c2ccccc2)C(=O)C1 — remaining binding (RPS6KA6 C-terminal kinase domain; binding; 1 µM): 92%
CN(C)c1nccc(-c2cnn3ncccc23)n1 — remaining binding (RPS6KA6 N-terminal kinase domain; binding; 1 µM): 92%
CNC(=O)[C@@H]1CC[C@@H](n2c(-c3ccc4cnccc4c3)nc3ccc(C(=O)NCc4cccc(C(N)=O)c4)cc32)C1 — remaining binding (RPS6KA6 C-terminal kinase domain; binding; 1 µM): 97%
COc1cc(C(=O)N2CCC(N3CCN(C)CC3)CC2)ccc1Nc1ncc2c(n1)N(C)c1ccccc1C(=O)N2C — remaining binding (RPS6KA6 C-terminal kinase domain; binding; 10 µM): 2.2%
CC1CCCN1c1nccc(-c2cnn3ncccc23)n1 (stereo not drawn) — remaining binding (RPS6KA6 C-terminal kinase domain; binding; 1 µM): 100%
O=C(NCCCN1CCOCC1)c1ccc(Nc2nccc(-c3cc4ccccc4s3)n2)cc1 — remaining binding (RPS6KA6 C-terminal kinase domain; binding; 1 µM): 35%
CN([C@@H]1CCc2c(CC(=O)O)c3ccccc3n2C1)S(=O)(=O)c1ccc(F)cc1 — remaining binding (RPS6KA6 C-terminal kinase domain; cell-free assay; 1 µM): 100%
CN(C)c1nccc(-c2cnc3ncccn23)n1 — remaining binding (RPS6KA6 N-terminal kinase domain; binding; 1 µM): 69%
